Among the data in ChEMBL document CHEMBL1687765, “NagZ inactivation prevents and reverts beta-lactam resistance, driven by AmpD and PBP 4 mutations, in Pseudomonas aeruginosa” (2010) are MIC and Activity values, retold here.

Usually MIC stands for the lowest concentration found to suppress growth.

Molecules are shown by their SMILES. ≈ marks a conversion by molar mass, not a printed value. Calls of active or inactive are those of the source. The calls are words filed in the database; no cut-off is given here.

Assay [1] concerns Pseudomonas aeruginosa. In words: Antimicrobial activity against ampD::lox gene-deficient Pseudomonas aeruginosa PAO1 harboring dacB gene by Etest method. Type of assay: functional. In outline: (§1)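 MICs read from Etest strips on Mueller-Hinton agar per manufacturer's instructions; agents ceftazidime, cefepime, aztreonam, piperacillin, piperacillin-tazobactam, imipenem and meropenem.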

Assay [2] relates to Pseudomonas aeruginosa. Briefly: Antimicrobial activity against Pseudomonas aeruginosa PAO1 by broth microdilution method in presence of 0.5 mM NagZ inhibitor PUGNAc. It is filed as functional. In outline: (§2)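 Broth microdilution MICs of ceftazidime, aztreonam and piperacillin in 100 μl cation-adjusted Mueller-Hinton broth, with or without NagZ inhibitor PUGNAc at 0.5 mM or 5 mM; measurements in triplicate.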

Assay [3] concerns Pseudomonas aeruginosa. Briefly: Antimicrobial activity against ampD::lox gene-deficient Pseudomonas aeruginosa PAO1 harboring dacB gene by broth microdilution method. Type of assay: functional. In outline: as §2
A general note: In broth dilution the organism is exposed to a series of concentrations in liquid medium.

Assay [4] relates to Pseudomonas aeruginosa. Briefly: Antimicrobial activity against ampD::lox gene-deficient Pseudomonas aeruginosa PAO1 harboring dacB gene by broth microdilution method in presence of 0.5 mM NagZ inhibitor PUGNAc. Type of assay: functional. In outline: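 MICs of ceftazidime, aztreonam and piperacillin determined by broth microdilution in cation-adjusted Mueller-Hinton broth, with 0.5 mM of the N-acetyl-β-glucosaminidase (NagZ) inhibitor PUGNAc added alongside the β-lactam and untreated controls run in parallel; all measurements performed in triplicate.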

The subject of assay [5] is Pseudomonas aeruginosa. In words: Antimicrobial activity against dacB::lox gene-deficient Pseudomonas aeruginosa PAO1 by broth microdilution method in presence of 0.5 mM NagZ inhibitor PUGNAc. Type of assay: functional. In outline: as §2
Assay [6] has as its system Pseudomonas aeruginosa. In words: Antimicrobial activity against ampD::lox gene-deficient Pseudomonas aeruginosa PAO1 by broth microdilution method in presence of 0.5 mM NagZ inhibitor PUGNAc. Type of assay: functional. Summed up:
as §2

Assay [7] has as its system Pseudomonas aeruginosa. In words: Antimicrobial activity against ampD::lox gene-deficient Pseudomonas aeruginosa PAO1 by Etest method. Type of assay: functional. In outline:
as §1

For assay [8], the system named is Pseudomonas aeruginosa. In words: Antimicrobial activity against Pseudomonas aeruginosa PAO1 by broth microdilution method in presence of 5 mM NagZ inhibitor PUGNAc. Type of assay: functional. In outline: as §2
The test system of assay [9] is Pseudomonas aeruginosa. Briefly: Antimicrobial activity against ampC::lox gene-deficient Pseudomonas aeruginosa PAO1 by Etest method. Type of assay: functional. Summed up:
as §1

The subject of assay [10] is Pseudomonas aeruginosa. Briefly: Antimicrobial activity against ampD::lox and nagZ::lox gene-deficient Pseudomonas aeruginosa PAO1 by Etest method. Type of assay: functional. Summed up: as §1
Assay [11] concerns Pseudomonas aeruginosa. Briefly: Antimicrobial activity against ampD::lox and nagZ::lox gene-deficient Pseudomonas aeruginosa PAO1 harboring dacB gene by Etest method. Type of assay: functional. Summed up:
as §1

Assay [12] has as its system Pseudomonas aeruginosa. In words: Antimicrobial activity against ampD::lox gene-deficient Pseudomonas aeruginosa PAO1 by broth microdilution method. Type of assay: functional. In outline: as §2
Assay [13] deals with Pseudomonas aeruginosa. Briefly: Antimicrobial activity against dacB::lox gene-deficient Pseudomonas aeruginosa PAO1 by broth microdilution method. Type of assay: functional. In outline: as §2
Assay [14] deals with Pseudomonas aeruginosa. In words: Antimicrobial activity against nagZ::lox gene-deficient Pseudomonas aeruginosa PAO1 at 1 ug/ml. It is filed as functional, organism-based. Summed up: (§3)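 Population analysis: serial dilutions of overnight MH broth cultures plated on MH agar with 0, 0.5, 1, 2, 4, 8 or 16 μg/ml ceftazidime; colonies counted after 24 h as CFU at each concentration; triplicate, mean ± standard deviation.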

The subject of assay [15] is Pseudomonas aeruginosa. Briefly: Antimicrobial activity against Pseudomonas aeruginosa PAO1 at 1 ug/ml. Type of assay: functional, organism-based. Summed up: as §3
Assay [16] relates to Pseudomonas aeruginosa. In words: Antimicrobial activity against ampR::lox gene-deficient Pseudomonas aeruginosa PAO1 by Etest method. Type of assay: functional. Summed up:
as §1

Assay [17] relates to Pseudomonas aeruginosa. Briefly: Antimicrobial activity against Pseudomonas aeruginosa PAO1 by broth microdilution method. Type of assay: functional. In outline:
as §2

Assay [18] deals with Pseudomonas aeruginosa. Briefly: Antimicrobial activity against nagZ::lox gene-deficient Pseudomonas aeruginosa PAO1 by Etest method. It is filed as functional. In outline:
as §1

In assay [19] the test system is Pseudomonas aeruginosa. Briefly: Antimicrobial activity against ampD::lox gene-deficient Pseudomonas aeruginosa PAO1 by broth microdilution method in presence of 5 mM NagZ inhibitor PUGNAc. It is filed as functional. In outline: as §2
In assay [20] the test system is Pseudomonas aeruginosa. In words: Antimicrobial activity against dacB::lox gene-deficient Pseudomonas aeruginosa PAO1 by Etest method. It is filed as functional. In outline:
as §1

The test system of assay [21] is Pseudomonas aeruginosa. In words: Antimicrobial activity against ampD::lox, ampDh2::lox,ampDh3::lox and nagZ::lox gene-deficient Pseudomonas aeruginosa PAO1 by Etest method. Type of assay: functional. Summed up: as §1
Assay [22] relates to Pseudomonas aeruginosa. Briefly: Antimicrobial activity against dacB::lox gene-deficient Pseudomonas aeruginosa PAO1 by broth microdilution method in presence of 5 mM NagZ inhibitor PUGNAc. It is filed as functional. Summed up: as §2
The test system of assay [23] is Pseudomonas aeruginosa. In words: Antimicrobial activity against ampD::lox, ampDh2::lox and ampDh3::lox gene-deficient Pseudomonas aeruginosa PAO1 by Etest method. It is filed as functional. In outline: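 Etest strips on Mueller-Hinton agar, read per manufacturer's recommendations; P. aeruginosa PAO1 triple mutant deficient in ampD, ampDh2 and ampDh3 (lox deletions). Agents tested by Etest: ceftazidime, cefepime, aztreonam, piperacillin, piperacillin-tazobactam, imipenem, meropenem.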

Assay [24] concerns Pseudomonas aeruginosa. Briefly: Antimicrobial activity against Pseudomonas aeruginosa PAO1 by Etest method. Type of assay: functional. In outline:
as §1

For assay [25], the system named is Pseudomonas aeruginosa. Briefly: Antimicrobial activity against ampD::lox gene-deficient Pseudomonas aeruginosa PAO1 harboring dacB gene by broth microdilution method in presence of 5 mM NagZ inhibitor PUGNAc. It is filed as functional. In outline:
as §2

Turning to `CC(C)(O/N=C(\C(=O)N[C@@H]1C(=O)N2C(C(=O)[O-])=C(C[n+]3ccccc3)CS[C@H]12)c1csc(N)n1)C(=O)O` [CEFTAZIDIME], the MIC was 96 µg/mL (≈ 176 µM) in the assay on Pseudomonas aeruginosa [1]; 2 µg/mL in the assay with Pseudomonas aeruginosa [2]; 96 µg/mL (≈ 176 µM) against Pseudomonas aeruginosa [3]; 64 µg/mL in the assay on Pseudomonas aeruginosa [4]; 8 µg/mL with Pseudomonas aeruginosa [5]; 4 µg/mL with Pseudomonas aeruginosa [6]. For the same compound, the MIC in the assay on Pseudomonas aeruginosa [7] was 8 µg/mL (≈ 14.6 µM); with Pseudomonas aeruginosa [8], 2 µg/mL; in the assay with Pseudomonas aeruginosa [9], 1 µg/mL (≈ 1.83 µM); with Pseudomonas aeruginosa [10], 2 µg/mL (≈ 3.66 µM); in the assay with Pseudomonas aeruginosa [11] it was 4 µg/mL (≈ 7.32 µM); against Pseudomonas aeruginosa [12], 8 µg/mL (≈ 14.6 µM). In addition, the MIC is 24 µg/mL (≈ 43.9 µM) against Pseudomonas aeruginosa [13]; 2 µg/mL (≈ 3.66 µM) in the assay with Pseudomonas aeruginosa [16]; 2 µg/mL (≈ 3.66 µM) in the assay with Pseudomonas aeruginosa [17]; 1 µg/mL (≈ 1.83 µM) against Pseudomonas aeruginosa [18]; 4 µg/mL with Pseudomonas aeruginosa [19]; 24 µg/mL (≈ 43.9 µM) in the assay on Pseudomonas aeruginosa [20]. Also, the MIC in the assay on Pseudomonas aeruginosa [21] amounted to 3 µg/mL (≈ 5.49 µM); in the assay with Pseudomonas aeruginosa [22] it was 6 µg/mL; in the assay on Pseudomonas aeruginosa [23] it was 32 µg/mL (≈ 58.5 µM); against Pseudomonas aeruginosa [24], 1.5 µg/mL (≈ 2.74 µM); in the assay on Pseudomonas aeruginosa [25], 64 µg/mL. The result in the assay with Pseudomonas aeruginosa [14] and with Pseudomonas aeruginosa [15] was Active.
Take `C[C@H]1[C@H](NC(=O)/C(=N\OC(C)(C)C(=O)O)c2csc(N)n2)C(=O)N1S(=O)(=O)O` [AZTREONAM]: the MIC with Pseudomonas aeruginosa [1] was found to be 64 µg/mL (≈ 147 µM); in the assay on Pseudomonas aeruginosa [2], 3 µg/mL; with Pseudomonas aeruginosa [3], 32 µg/mL (≈ 73.5 µM); in the assay with Pseudomonas aeruginosa [4] it was 32 µg/mL; in the assay with Pseudomonas aeruginosa [5] it was 4 µg/mL; in the assay on Pseudomonas aeruginosa [6], 3 µg/mL. In addition, the minimum inhibitory concentration (MIC) in the assay on Pseudomonas aeruginosa [7] stood at 12 µg/mL (≈ 27.6 µM); in the assay with Pseudomonas aeruginosa [8], 3 µg/mL; against Pseudomonas aeruginosa [9], 2 µg/mL (≈ 4.59 µM); against Pseudomonas aeruginosa [12], 6 µg/mL (≈ 13.8 µM); against Pseudomonas aeruginosa [13] it was 12 µg/mL (≈ 27.6 µM); against Pseudomonas aeruginosa [16] it was 4 µg/mL (≈ 9.19 µM). The MIC was 3 µg/mL (≈ 6.89 µM) against Pseudomonas aeruginosa [17]; 4 µg/mL (≈ 9.19 µM) in the assay with Pseudomonas aeruginosa [18]; 3 µg/mL in the assay with Pseudomonas aeruginosa [19]; 24 µg/mL (≈ 55.1 µM) with Pseudomonas aeruginosa [20]; 8 µg/mL (≈ 18.4 µM) in the assay with Pseudomonas aeruginosa [21]; 3 µg/mL with Pseudomonas aeruginosa [22]. The MIC in the assay with Pseudomonas aeruginosa [23] was found to be 32 µg/mL (≈ 73.5 µM); with Pseudomonas aeruginosa [25] it was 24 µg/mL.
As for `CO/N=C(\C(=O)N[C@@H]1C(=O)N2C(C(=O)[O-])=C(C[N+]3(C)CCCC3)CS[C@H]12)c1csc(N)n1` [CEFEPIME], the MIC in the assay on Pseudomonas aeruginosa [1] was found to be 48 µg/mL (≈ 99.9 µM); in the assay with Pseudomonas aeruginosa [9], 1 µg/mL (≈ 2.08 µM); against Pseudomonas aeruginosa [10] it was 1.5 µg/mL (≈ 3.12 µM); with Pseudomonas aeruginosa [11], 3 µg/mL (≈ 6.24 µM); against Pseudomonas aeruginosa [16], 2 µg/mL (≈ 4.16 µM); in the assay with Pseudomonas aeruginosa [18], 1.5 µg/mL (≈ 3.12 µM). The minimum inhibitory concentration (MIC) is 12 µg/mL (≈ 25 µM) in the assay on Pseudomonas aeruginosa [20], 3 µg/mL (≈ 6.24 µM) in the assay on Pseudomonas aeruginosa [21] and 1.5 µg/mL (≈ 3.12 µM) against Pseudomonas aeruginosa [24].
